Test results from ChEMBL document CHEMBL3797028, “Novel S1P1 receptor agonists - Part 4: Alkylaminomethyl substituted aryl head groups” (Eur J Med Chem, 2016).
The source made the active and inactive calls. The calls are words filed in the database; no cut-off is given here.

Tests used:
[1] = molecular target: Sphingosine 1-phosphate receptor 3 (Homo sapiens, UniProt Q99500); experiment: Agonist activity at human recombinant S1PR3 expressed in CHO cell membranes assessed as [35S]GTPgammaS binding preincubated for 30 mins followed by [35S]GTPgammaS addition measured after 1 hr by topcount analysis; format: functional
How it was run: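 Membranes from CHO cells expressing recombinant human S1P1 or S1P3 were used. Buffer was 20 mM Hepes pH 7.4, 100 mM NaCl, 5 mM MgCl2, 0.1% fatty-acid-free BSA, 2.5% DMSO and 50 pM 35S-GTPgammaS. GDP was […] for S1P3. Compound was preincubated 30 min at rt, then incubated 1 h at rt with 35S-GTPgammaS. Bound label was collected by filtration and counted. Specific binding was taken against 10 uM S1P. EC50 was the 50%-of-specific-binding concentration, reported as the geometric mean of at least three independent duplicate runs.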

[2] = molecular target: T1, Sphingosine 1-phosphate receptor 1 (Homo sapiens, UniProt P21453); experiment: Agonist activity at human recombinant S1PR1 expressed in CHO cell membranes assessed as [35S]GTPgammaS binding preincubated for 30 mins followed by [35S]GTPgammaS addition measured after 1 hr by topcount analysis
[3] = Selectivity ratio of EC50 for human recombinant S1PR3 expressed in CHO cell membranes to EC50 for human recombinant S1PR1 expressed in CHO cell membranes; format: cell-based
How it was run: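 Compound and membranes are pre-incubated 30 min at rt, then incubated 1 h at rt, filtered and counted. EC50 is the concentration giving 50% of S1P-defined specific binding, as the geometric mean of ≥3 independent duplicate runs. Ratio = EC50 S1PR3/EC50 S1PR1.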

[4] = Apparent intrinsic clearance in Wistar rat liver microsomes at 1 uM after 2.5 to 15 mins by LC-MS/MS analysis in presence of NADPH; format: ADME; details: read-out: CLH(app)
How it was run: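 Compound at 1 uM starting concentration was depleted by 0.5 mg/mL rat liver microsomes in 100 mM sodium phosphate pH 7.4 at 37 °C, with shaking under air. Reactions were started with an NADPH-regenerating system. Samples were taken at 0, 2.5, 5, 10 and 15 min, quenched in ice-cold methanol and analysed by LC-MS/MS. CLint,app came from first-order decay fitting.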

[5] = Distribution coefficient, log D between 1-octonol and phosphate buffer at pH 7; format: physicochemical; details: 1-octanol/phosphate buffer
How it was run: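 Partition was between 1-octanol and phosphate buffer at pH 7.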

[6] = Fraction unbound in Wistar rat liver microsomes incubated for 6 hrs by LC-MS/MS based equilibrium dialysis method; format: ADME
How it was run: (§1)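 Rapid equilibrium dialysis was run on a shaker for 6 h at 37 °C. The donor side held rat plasma (pH 7.2–7.6) or 1 mg/mL rat liver microsomes in phosphate buffer pH 7.4. The receiver side held phosphate buffer pH 7.4. Both sides were measured by LC-MS/MS to give free fraction and recovery.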

[7] = Fraction unbound in Wistar rat plasma incubated for 6 hrs by LC-MS/MS based equilibrium dialysis method; format: ADME, cell-free; how it was run: as §1
[8] = Drug recovery in Wistar rat liver microsomes incubated for 6 hrs by LC-MS/MS based equilibrium dialysis method; format: ADME; details: read-out: Drug recovery; how it was run: as §1
Rattus norvegicus [9] = experiment: Change in circulating lymphocyte count in Wistar rat at 10 mg/kg administered as single dose through oral gavage after 24 hrs relative to control; format: functional
How it was run: (§2)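 Male Wistar rats (RccHan:WIST; n = 6) were given a single oral gavage dose of compound in DMSO plus 7.5% succinylated gelatine (final 5% DMSO). Blood lymphocytes were counted just before dosing and at later timepoints. Percent change was calculated per animal relative to the pre-dose value and compared with a vehicle-treated group, reported as the mean. A ±15% change was treated as baseline, and a reduction of about 60% or more as maximal.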

Rattus norvegicus [10] = experiment: Change in circulating lymphocyte count in Wistar rat at 10 mg/kg administered as single dose through oral gavage after 6 hrs relative to control; format: functional; how it was run: as §2
Rattus norvegicus [11] = experiment: Change in circulating lymphocyte count in Wistar rat at 10 mg/kg administered as single dose through oral gavage after 3 hrs relative to control; format: functional; how it was run: as §2
[12] = Apparent oral clearance in Wistar rat plasma at 1 to 10 mg/kg administered through gavage by LC-MS/MS analysis; format: ADME, organism-based
How it was run: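 Male Wistar rats received a single oral gavage dose of compound dissolved in DMSO and added to 7.5% succinylated gelatine in water (final 5% DMSO). EDTA plasma was spun at 3000 g for 10 min at 4 °C and analysed by LC-MS/MS after protein precipitation. Oral clearance was estimated from the plasma concentration–time data. In vivo intrinsic clearance used the well-stirred liver model, assuming complete absorption.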

Liver microsome = experiment: Unbound fraction corrected apparent intrinsic clearance in Wistar rat liver microsomes at 1 uM after 2.5 to 15 mins by LC-MS/MS analysis in presence of NADPH; format: ADME
How it was run: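 Apparent CLint was measured by microsomal substrate depletion: 1 uM start, 0.5 mg/mL rat liver microsomes, pH 7.4, 37 °C, NADPH-regenerating system, sampling 0–15 min, LC-MS/MS. It was then divided by the unbound microsomal fraction, which was determined by rapid equilibrium dialysis of 1 mg/mL microsomes for 6 h at 37 °C.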

[13] = Plasma concentration in Wistar rat at 10 mg/kg administered as single dose through oral gavage after 3 hrs by LC-MS/MS analysis; format: ADME, organism-based
How it was run: (§3)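 Single oral gavage dose to male Wistar rats in DMSO/7.5% succinylated gelatine (final 5% DMSO). Blood was drawn into EDTA at the lymphocyte-count timepoints. Plasma was prepared at 3000 g for 10 min at 4 °C and analysed by LC-MS/MS after protein precipitation.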

[14] = Plasma concentration in Wistar rat at 10 mg/kg administered as single dose through oral gavage after 6 hrs by LC-MS/MS analysis; format: ADME, organism-based; how it was run: as §3
[15] = Plasma concentration in Wistar rat at 10 mg/kg administered as single dose through oral gavage after 24 hrs by LC-MS/MS analysis; format: ADME, organism-based; how it was run: as §3
Rattus norvegicus [16] = species on record: Rattus norvegicus; experiment: Intrinsic clearance in rat liver microsomes scaled to body weight; details: in vitro
[17] = Plasma concentration in Wistar rat at 10 mg/kg administered as single dose through oral gavage after 72 hrs by LC-MS/MS analysis; format: ADME, organism-based; how it was run: as §3
[18] = molecular target: T1, Sphingosine 1-phosphate receptor 1; experiment: Partial agonist activity at human recombinant S1PR1 expressed in CHO cells by receptor internalization assay; format: cell-based

T1 sequence (P21453 whole entry): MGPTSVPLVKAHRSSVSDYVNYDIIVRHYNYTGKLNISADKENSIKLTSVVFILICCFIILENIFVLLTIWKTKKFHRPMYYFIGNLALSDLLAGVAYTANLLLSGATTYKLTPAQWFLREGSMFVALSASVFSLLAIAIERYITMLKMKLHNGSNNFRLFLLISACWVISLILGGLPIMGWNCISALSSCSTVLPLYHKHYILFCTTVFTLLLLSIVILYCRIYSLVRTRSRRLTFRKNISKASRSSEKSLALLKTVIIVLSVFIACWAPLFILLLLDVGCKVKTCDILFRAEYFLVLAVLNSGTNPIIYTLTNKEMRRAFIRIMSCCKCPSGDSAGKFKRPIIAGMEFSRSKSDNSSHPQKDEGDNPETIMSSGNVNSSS
Sequence of Sphingosine 1-phosphate receptor 3 (Q99500 whole entry): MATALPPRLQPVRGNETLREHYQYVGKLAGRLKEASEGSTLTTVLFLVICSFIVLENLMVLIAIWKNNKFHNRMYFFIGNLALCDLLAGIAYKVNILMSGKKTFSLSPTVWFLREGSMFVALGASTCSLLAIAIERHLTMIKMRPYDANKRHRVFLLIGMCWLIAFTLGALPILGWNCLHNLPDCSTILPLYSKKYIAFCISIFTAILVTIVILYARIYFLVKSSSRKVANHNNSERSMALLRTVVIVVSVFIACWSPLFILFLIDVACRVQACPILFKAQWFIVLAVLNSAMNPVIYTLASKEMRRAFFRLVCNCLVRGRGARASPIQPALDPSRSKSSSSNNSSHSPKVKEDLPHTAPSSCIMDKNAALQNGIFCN

SMILES: CCc1cc(-c2noc(-c3ccc(CN(C)CC(C)C)c(C)c3)n2)cc(C)c1OC[C@@H](O)CNC(=O)CO
- EC50 [1]: 570 nM
- EC50 [2]: 13 nM
- Ratio EC50 [3]: 44
- microsomal CLint at 1 µM [4]: 74 µL/min/mg
- logD [5]: > 4.1
- fraction unbound at 6 h [6]: 0.001
- fraction unbound at 6 h [7]: < 0.001
- recovery at 6 h [8]: < 80%

SMILES: CCc1cc(-c2noc(-c3cc(C)c(CN(C)C)s3)n2)cc(C)c1OC[C@@H](O)CNC(=O)CO
- EC50 [1]: 660 nM
- Activity (Rattus norvegicus [9]): 5%
- Activity (Rattus norvegicus [10]): -56%
- Activity (Rattus norvegicus [11]): -64%
- CL/F [12]: 275 mL/min/kg
- microsomal CLint at 1 µM [4]: 1220 µL/min/mg
- logD [5]: 3.2
- fraction unbound at 6 h [6]: 0.15
- fraction unbound at 6 h [7]: 0.012
- CL free (Liver microsome): 8100 µL/min/mg
- concentration at 3 h [13]: 106 ng/mL
- concentration at 6 h [14]: 31 ng/mL
- concentration at 24 h [15]: < 4 ng/mL
- CL (Rattus norvegicus [16]): 14600 mL/min/kg

SMILES: CCc1cc(-c2noc(-c3cc(C)cc(CN(C)CC)c3)n2)cc(C)c1OC[C@@H](O)CNC(=O)CO
- EC50 [1]: 1250 nM
- EC50 [2]: 3.6 nM
- Activity (Rattus norvegicus [9]): 24%
- Activity (Rattus norvegicus [10]): -58%
- Activity (Rattus norvegicus [11]): -57%
- Ratio EC50 [3]: 347
- microsomal CLint at 1 µM [4]: > 1250 µL/min/mg
- logD [5]: 3.4
- fraction unbound at 6 h [6]: 0.25
- fraction unbound at 6 h [7]: 0.012
- CL free (Liver microsome): > 5000 µL/min/mg
- recovery at 6 h [8]: < 80%

SMILES: CCc1cc(-c2nc(-c3cc(C)c(OC[C@@H](O)CNC(=O)CO)c(CC)c3)no2)ccc1CN(C)C
- EC50 [1]: 480 nM
- EC50 [2]: 1.3 nM
- Activity (Rattus norvegicus [9]): 27%
- Activity (Rattus norvegicus [10]): -61%
- Activity (Rattus norvegicus [11]): -56%
- Ratio EC50 [3]: 369
- microsomal CLint at 1 µM [4]: 1010 µL/min/mg
- logD [5]: 3.8
- fraction unbound at 6 h [6]: 0.11
- fraction unbound at 6 h [7]: 0.005
- CL free (Liver microsome): 9200 µL/min/mg
- recovery at 6 h [8]: < 80%

SMILES: CCc1cc(-c2noc(-c3cc(C)cc(CN(C)CC(C)C)c3)n2)cc(C)c1OC[C@@H](O)CNC(=O)CO
- EC50 [1]: 100 nM
- EC50 [2]: 2.1 nM
- Activity (Rattus norvegicus [9]): -44%
- Activity (Rattus norvegicus [10]): -53%
- Activity (Rattus norvegicus [11]): -52%
- CL/F [12]: 8 mL/min/kg
- Ratio EC50 [3]: 48
- microsomal CLint at 1 µM [4]: 20 µL/min/mg
- logD [5]: > 4.1
- fraction unbound at 6 h [6]: 0.027
- fraction unbound at 6 h [7]: < 0.001
- CL free (Liver microsome): 740 µL/min/mg
- concentration at 3 h [13]: 1380 ng/mL
- concentration at 6 h [14]: 1120 ng/mL
- concentration at 24 h [15]: 342 ng/mL
- concentration at 72 h [17]: 3.7 ng/mL
- Activity [18]: inactive
- CL (Rattus norvegicus [16]): 1330 mL/min/kg

SMILES: CCCCN(C)Cc1cc(C)cc(-c2nc(-c3cc(C)c(OC[C@@H](O)CNC(=O)CO)c(CC)c3)no2)c1
- EC50 [1]: 425 nM
- EC50 [2]: 2.6 nM
- Activity (Rattus norvegicus [9]): -6%
- Activity (Rattus norvegicus [10]): -57%
- Activity (Rattus norvegicus [11]): -60%
- Ratio EC50 [3]: 163
- microsomal CLint at 1 µM [4]: 183 µL/min/mg
- logD [5]: > 4.1
- fraction unbound at 6 h [6]: 0.025
- fraction unbound at 6 h [7]: < 0.001
- CL free (Liver microsome): 7300 µL/min/mg
- recovery at 6 h [8]: < 80%

SMILES: CCc1cc(-c2noc(-c3cc(C)cc(CN(C)C)c3)n2)cc(C)c1OC[C@@H](O)CNC(=O)CO
- EC50 [1]: 2000 nM
- Activity (Rattus norvegicus [9]): 21%
- Activity (Rattus norvegicus [10]): -37%
- Activity (Rattus norvegicus [11]): -44%
- microsomal CLint at 1 µM [4]: > 1250 µL/min/mg
- logD [5]: 2.8
- fraction unbound at 6 h [6]: 0.26
- fraction unbound at 6 h [7]: 0.029
- CL free (Liver microsome): > 4800 µL/min/mg

SMILES: CCc1cc(-c2noc(-c3cc(C)nc(CN(C)CC(C)C)c3)n2)cc(C)c1OC[C@@H](O)CNC(=O)CO
- EC50 [1]: 560 nM
- EC50 [2]: 3.2 nM
- Activity (Rattus norvegicus [9]): 1%
- Activity (Rattus norvegicus [10]): -75%
- Activity (Rattus norvegicus [11]): -80%
- CL/F [12]: 80 mL/min/kg
- Ratio EC50 [3]: 175
- microsomal CLint at 1 µM [4]: 197 µL/min/mg
- logD [5]: 3.8
- fraction unbound at 6 h [6]: 0.18
- fraction unbound at 6 h [7]: 0.004
- CL free (Liver microsome): 1090 µL/min/mg
- recovery at 6 h [8]: < 80%
- concentration at 3 h [13]: 385 ng/mL
- concentration at 6 h [14]: 176 ng/mL
- concentration at 24 h [15]: < 2 ng/mL
- CL (Rattus norvegicus [16]): 1970 mL/min/kg
